Assay outcomes: PubChem, The Scripps Research Institute Molecular Screening Center
rCAG binder: binders of r(CAG) RNA repeats, primary screen, biochemical, fluorescence; r(CAG) RNA repeat, TO-PRO-1 dye displacement fluorescence; inhibition, % at 3 µM; 1.3% of 370,000 active; AID 651821, 2012;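 active means inhibition above the plate cutoff, the mean of all test compounds on that plate plus 3 SD, cut at about 35% in these data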;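 further: higher means more dye released from RNA so lower well fluorescence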
HTRA1 inhibitor: HTRA1 serine protease inhibitors, primary screen, biochemical, fluorescence polarization, HTS | Q92743 | recombinant HTRA1, FP-rhodamine activity-based probe | inhibition, % at 5.96 µM | 0.5% of 340,000 active | AID 504803, 2011; in the data active means inhibition above about 36%
mABHD4 FP: ABHD4 inhibitors, primary screen, biochemical, fluorescence polarization, mouse. (Lyso)-N-acylphosphatidylethanolamine lipase (Mus musculus), Q8VD66. purified mABHD4, FP-Rh probe fluorescence polarization. inhibition, % at 8.92 µM. 0.54% of 370,000 active;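 active means inhibition exceeding the mean over every tested compound plus 3 SD, cut at about 30% in these data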
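System: mouse ABHD4 enzyme, wild type / Medium: HEPES pH 7.0, NaCl, Pluronic buffer / Reagent: FP-Rh activity-based fluorescent probe / Control set: S159A mutant high control, sample median low control / Detection: fluorescence polarization with parallel and perpendicular emission, 525/598 nm / Schedule: 45 min + 60 min at 25 °C / Compound dosing: 8.92 µM, single dose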
LEDGF integ inh: blockers of LEDGF/p75-dependent integrase strand transfer – biochemical, TR-FRET, high throughput, primary screen. TR-FRET IN-LEDGF/p75 DNA integration, Eu/Cy5. 0.64% of 370,000 active. inhibition, % at 3.7 µM. HIV-1 integrase (with human LEDGF/p75);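 active means inhibition above the screen-wide mean plus 3 SD, cut at about 13% in these data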;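 further: signal is the Cy5 over europium emission ratio at 671 and 618 nm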
DAGLB inhibitor: DAGLB lipase inhibitors, primary screen, biochemical, fluorescence, HTS. inhibition, % at 5.17 µM. HEK293T DAGLB membrane lysate, EnzChek fluorogenic substrate. AID 504411, 2011. Diacylglycerol lipase-beta (Homo sapiens), Q8NCG7. 0.059% of 340,000 active; in the data active means inhibition above about 34%
Target sequence (Q8NCG7 whole entry, looked up): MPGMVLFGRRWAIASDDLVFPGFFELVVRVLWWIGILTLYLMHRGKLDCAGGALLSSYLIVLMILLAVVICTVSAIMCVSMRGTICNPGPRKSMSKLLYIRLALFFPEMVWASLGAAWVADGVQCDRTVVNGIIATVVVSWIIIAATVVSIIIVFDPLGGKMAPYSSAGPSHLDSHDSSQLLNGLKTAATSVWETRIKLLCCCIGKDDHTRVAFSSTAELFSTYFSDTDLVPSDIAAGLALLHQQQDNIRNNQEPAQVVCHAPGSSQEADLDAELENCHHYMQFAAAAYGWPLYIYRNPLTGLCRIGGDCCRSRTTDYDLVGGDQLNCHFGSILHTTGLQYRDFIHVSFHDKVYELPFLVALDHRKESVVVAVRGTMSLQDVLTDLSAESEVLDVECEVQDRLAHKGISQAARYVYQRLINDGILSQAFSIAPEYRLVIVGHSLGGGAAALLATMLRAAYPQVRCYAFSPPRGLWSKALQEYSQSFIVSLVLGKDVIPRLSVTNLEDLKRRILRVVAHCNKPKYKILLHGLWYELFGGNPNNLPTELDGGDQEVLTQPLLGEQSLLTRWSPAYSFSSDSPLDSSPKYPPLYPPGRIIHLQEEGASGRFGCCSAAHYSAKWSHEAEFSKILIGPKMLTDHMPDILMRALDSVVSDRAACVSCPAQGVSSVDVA
PRMT1 FP inh: PRMT1 methyltransferase inhibitors, primary screen, biochemical, fluorescence polarization | inhibition, % at 2.79 µM | Protein arginine N-methyltransferase 1 (Homo sapiens), Q99873 | AID 652257, 2013 | recombinant PRMT1, activity-based probe fluorescence polarization | 1.3% of 370,000 active;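 active means inhibition above about 21% made by adding two undisclosed values, limit read from the data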
rCAG binder conf: small molecules binding CAG repeat RNA – biochemical, fluorescence, confirmation; AID 652065, 2013; inhibition, % at 3 µM; shares compounds with rCAG binder; 70% of 4,300 active; r(CAG) RNA repeat, TO-PRO-1 dye displacement fluorescence;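 active means inhibition above a per-plate cutoff, the mean inhibition of sample wells plus 3 SD, cut at about 35% in these data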;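 further: loss of TO-PRO-1 fluorescence as compound displaces dye from 1x1 AA loop RNA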
DNA CAG counter: displacement of TO-PRO-1 from CAG DNA duplex, counter-screen for rCAG RNA repeat binder project, biochemical, fluorescence, TO-PRO-1 dye, d(CAG) DNA oligo | shares compounds with rCAG binder | d(CAG) DNA oligo TO-PRO-1 dye displacement | inhibition, % at 3 µM | 94% of 4,300 active;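 active means inhibition above its plate's cutoff, the mean test-well inhibition plus 3 SD, cut at about 4.8% in these data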;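 further: hits displace the dye from DNA and so lower well fluorescence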
DNA CAG DR: inhibitors of DNA CAG/GTC TO-PRO-1 complex, dose response, counter-screen for rCAG RNA repeat binder project, biochemical, fluorescence, TO-PRO-1 dye | IC50, µM | DNA CAG/GTC duplex TO-PRO-1 dye displacement fluorescence | 20% of 250 active | shares compounds with rCAG binder; in the data active means IC50 below about 10 µM
Hits are given with their value; ! = not confirmed by another sample. Hits are enriched below; roughly 3.2% of the tested compounds scored in any of these assays.

Results for CCCC[C@@H]1C=C(C(=O)O)[C@H](c2ccc(C)cc2)N1S(=O)(=O)c1ccc(C)cc1 ?
rCAG binder: inactive; HTRA1 inhibitor: inactive; mABHD4 FP: inactive; LEDGF integ inh: inactive; DAGLB inhibitor: inactive; PRMT1 FP inh: inactive

What do the screens show for `CCCc1nn2c(N)c(/C=C3\C=Nc4ccccc43)c(=O)nc2s1`?
rCAG binder: 51!; HTRA1 inhibitor: inactive; mABHD4 FP: inactive; LEDGF integ inh: inactive; DAGLB inhibitor: inactive; PRMT1 FP inh: inactive; rCAG binder conf: 49; DNA CAG counter: 14

How did CC1(C(=O)NS(=O)(=O)c2ccc(Cl)s2)CCN1C(=O)Cc1ccc(-c2ccccc2)cc1 (stereo unspecified) do in these assays?
rCAG binder: 74; mABHD4 FP: inactive; LEDGF integ inh: inactive; PRMT1 FP inh: inactive; rCAG binder conf: 75; DNA CAG counter: 38

Results for Fc1ccccc1-c1n[nH]c(=S)n1N=Cc1cccc(OCc2ccccc2)c1 ?
rCAG binder: 73; mABHD4 FP: inactive; LEDGF integ inh: inactive; PRMT1 FP inh: inactive; rCAG binder conf: 64; DNA CAG counter: 24

Results for Cc1ccccc1OCC(=O)Nc1cccc(NC(=O)c2ccco2)c1 ?
rCAG binder: inactive; HTRA1 inhibitor: inactive; mABHD4 FP: inactive; LEDGF integ inh: inactive; DAGLB inhibitor: inactive; PRMT1 FP inh: inactive

What do the screens show for `NNC(=O)CN(CCc1ccccc1)S(=O)(=O)c1ccc(Cl)cc1`?
rCAG binder: inactive; HTRA1 inhibitor: inactive; mABHD4 FP: inactive; LEDGF integ inh: inactive; DAGLB inhibitor: inactive; PRMT1 FP inh: inactive

What do the screens show for `N#Cc1c(-c2ccccc2)cc(-c2ccccc2)nc1SCCC(=O)O`?
rCAG binder: 61; HTRA1 inhibitor: inactive; mABHD4 FP: inactive; LEDGF integ inh: inactive; DAGLB inhibitor: inactive; PRMT1 FP inh: inactive; rCAG binder conf: 66; DNA CAG counter: 28; DNA CAG DR: inactive

How did COc1ccc(-c2nc(CS(=O)CC(=O)N3CCN(C)CC3)c(C)o2)cc1OC (stereo unspecified) do in these assays?
rCAG binder: inactive; HTRA1 inhibitor: inactive; mABHD4 FP: inactive; LEDGF integ inh: inactive; DAGLB inhibitor: inactive; PRMT1 FP inh: inactive

What do the screens show for `Oc1ccc(C=NN=C2c3ccccc3-c3ccccc32)c(O)c1`?
rCAG binder: 49.0; HTRA1 inhibitor: inactive; mABHD4 FP: inactive; LEDGF integ inh: inactive; DAGLB inhibitor: inactive; PRMT1 FP inh: inactive; rCAG binder conf: 48.9; DNA CAG counter: 32.0

How did C=CCn1c(SCC(=O)NCCCC(=O)OCC)nc2scc(-c3ccco3)c2c1=O do in these assays?
rCAG binder: inactive; HTRA1 inhibitor: inactive; mABHD4 FP: inactive; LEDGF integ inh: inactive; DAGLB inhibitor: inactive; PRMT1 FP inh: inactive

What do the screens show for `CCOCC(=O)Nc1cc(C(F)(F)F)ccc1Oc1cccc(Br)c1`?
rCAG binder: inactive; HTRA1 inhibitor: inactive; mABHD4 FP: inactive; LEDGF integ inh: inactive; DAGLB inhibitor: inactive; PRMT1 FP inh: inactive

What do the screens show for `COCCNc1nc(NCCOc2ccccc2Cl)c2sc(-c3ccccc3)cc2n1`?
rCAG binder: inactive; mABHD4 FP: inactive; LEDGF integ inh: inactive; PRMT1 FP inh: inactive

How did CCC(C)c1ccc(C2C3=C(Nc4nc(N)[nH]c(=O)c42)c2ccccc2C3=O)cc1 (stereo unspecified) do in these assays?
rCAG binder: 43.2; HTRA1 inhibitor: inactive; mABHD4 FP: inactive; LEDGF integ inh: inactive; DAGLB inhibitor: inactive; PRMT1 FP inh: inactive; rCAG binder conf: 47.1; DNA CAG counter: 29.4

What do the screens show for `CCOC(=O)CNC(=O)N1CCc2ccc(NC(=O)c3ccccc3OC)cc2C1`?
rCAG binder: inactive; HTRA1 inhibitor: inactive; mABHD4 FP: inactive; LEDGF integ inh: inactive; DAGLB inhibitor: inactive; PRMT1 FP inh: inactive

What do the screens show for `O=C(CCCN1C(=O)/C(=C\c2cccs2)SC1=S)Nc1ccc(C(=O)O)cc1`?
rCAG binder: 39; HTRA1 inhibitor: inactive; mABHD4 FP: inactive; LEDGF integ inh: inactive; DAGLB inhibitor: inactive; PRMT1 FP inh: inactive; rCAG binder conf: inactive; DNA CAG counter: 7.8

How did COc1ccccc1CN(C)C(=O)CSc1nnc(C2CC2)n1C1CC1 do in these assays?
rCAG binder: inactive; HTRA1 inhibitor: inactive; mABHD4 FP: inactive; LEDGF integ inh: inactive; DAGLB inhibitor: inactive; PRMT1 FP inh: inactive

Results for O=C(O)c1ccc(NC(=O)c2cn(-c3ccccc3)nc2-c2ccc(Br)cc2)cc1 ?
rCAG binder: 82; HTRA1 inhibitor: inactive; mABHD4 FP: inactive; LEDGF integ inh: inactive; DAGLB inhibitor: inactive; PRMT1 FP inh: inactive; rCAG binder conf: 68; DNA CAG counter: 28

What do the screens show for `COc1ccc(N(CC(=O)Nc2cc(OC)c(OC)cc2C(=O)O)S(=O)(=O)c2c(C)noc2C)cc1`?
rCAG binder: 41; HTRA1 inhibitor: inactive; mABHD4 FP: inactive; LEDGF integ inh: inactive; DAGLB inhibitor: inactive; PRMT1 FP inh: inactive; rCAG binder conf: inactive; DNA CAG counter: inactive

What do the screens show for `N#CCC(=O)Nc1sc2c(c1C(N)=O)CCCC2`?
rCAG binder: 35; HTRA1 inhibitor: inactive; mABHD4 FP: inactive; LEDGF integ inh: inactive; DAGLB inhibitor: inactive; PRMT1 FP inh: inactive; rCAG binder conf: inactive; DNA CAG counter: 4.5

What do the screens show for `Cc1ccc(CNC(=O)C2CC(c3ccccc3C(F)(F)F)=NO2)o1` (stereo unspecified)?
rCAG binder: 37.9; HTRA1 inhibitor: inactive; mABHD4 FP: inactive; LEDGF integ inh: inactive; DAGLB inhibitor: inactive; PRMT1 FP inh: inactive; rCAG binder conf: inactive; DNA CAG counter: inactive

What do the screens show for `C=CCOc1c(OC)cc(/C=N/Nc2cccc(C(=O)O)c2)c(Br)c1Br`?
rCAG binder: 51; HTRA1 inhibitor: inactive; mABHD4 FP: inactive; LEDGF integ inh: inactive; DAGLB inhibitor: inactive; PRMT1 FP inh: inactive; rCAG binder conf: 70; DNA CAG counter: 31; DNA CAG DR: 8.3

What do the screens show for `Cc1ccc(-c2cc(=O)c3cc(F)ccc3[nH]2)cc1`?
rCAG binder: inactive; HTRA1 inhibitor: inactive; mABHD4 FP: inactive; LEDGF integ inh: inactive; DAGLB inhibitor: inactive; PRMT1 FP inh: inactive
